# According to publication PMC12749109 (Nature Communications, 2025):
# “Also recorded” adds a separate entry of the source. Where two headings read alike, the source gives them in different places.
# Legend:
# GALR2 [1] = assay: CRE-luc luciferase; type: cell-based; conditions: HEK293, GALR2, luciferase, 12 h
# Procedure, shortened: (§1)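 HEK293 cells were transfected (Lipofectamine) with empty pcDNA3.1 or GALR plasmid (2 μg) plus CRE, NFAT-RE or SRE luciferase reporter. After 36 h, medium was replaced with serum-free medium containing test peptide, diluted in DMEM from a 1 mM water stock, for 12 h. Luciferase was read 48 h post-transfection. Technical triplicate; mean ± SD; 37 °C, 5% CO2.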
# ZO-1, occludin [2] = assay: IHC of ZO-1 and occludin in colon, DSS-induced colitis, wild-type mice; type: in vivo; conditions: mouse colon, 3% DSS, peptide 3 μM daily i.p.
# Procedure, shortened: (§2)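 Colon sections from DSS-treated mice were incubated overnight at 4 °C with anti-ZO-1 (1:1000) or anti-occludin (1:200), then HRP-conjugated secondary antibody. Signal was developed with DAB, sections counterstained with hematoxylin, and staining quantified by image analysis.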
# GALR3 [3] = assay: CRE-luc luciferase; type: cell-based; conditions: HEK293, GALR3, luciferase, 12 h
# Procedure, shortened: as §1
# ZO-1, occludin [4] = assay: IHC of ZO-1 and occludin in colon, Galr2-KO mice; type: in vivo, mouse; conditions: DSS, compared with Galr2 KO-DSS group
# Procedure, shortened: as §2
# GALR3 [5] = assay: NFAT-luc luciferase; type: cell-based; conditions: HEK293, GALR3, luciferase, 12 h
# Procedure, shortened: as §1
# GALR3 [6] = assay: Tango β-arrestin2 recruitment, HTLA cells; type: cell-based
# Procedure, shortened: (§3)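 Tango assay used HTLA cells, a HEK293T line expressing a tTA-dependent luciferase reporter and β-arrestin2, transfected with GALR plasmid (2 μg). Test peptide in serum-free DMEM was added 36 h post-transfection for 12 h, then luciferase activity was measured. Mean ± SD.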
# GALR1 [7] = assay: CRE-luc luciferase; type: cell-based; conditions: HEK293, GALR1, luciferase, 12 h
# Procedure, shortened: as §1
# GALR2b = assay: Tango β-arrestin2 recruitment, HTLA cells; type: cell-based, chicken
# Procedure, shortened: as §3
# GALR3 [8] = assay: SRE-luc luciferase; type: cell-based; conditions: HEK293, GALR3, luciferase, 12 h
# Procedure, shortened: as §1
# [9] = Tolerability of peptide alone in healthy male mice, overall; type: in vivo, mouse; conditions: daily i.p. for six consecutive days
# Procedure, shortened: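 Healthy male mice received daily i.p. test peptide for six consecutive days alongside a saline-injected control group. Body weight, water intake, food intake and colon length were recorded.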
# DSS-induced colitis [10] = assay: DSS-induced colitis in wild-type mice, overall therapeutic efficacy; type: in vivo, mouse; conditions: for alleviation of colitis / intestinal inflammation, overall: chicken and mouse colitis models, overall statement
# [11] = tested on: DSS-induced intestinal inflammation; type: in vivo, chicken; conditions: chicken, 4% DSS oral gavage, daily i.p. peptide
# Procedure, shortened: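 Forty 21-day-old male yellow-feathered broilers were split into control, DSS and two peptide groups under 24 h light, with free food and water. DSS groups were gavaged with […] of 4% DSS daily from day 21 to 29. Treated birds got 100 μL of 50 μM peptide i.p. daily. TNF-α, IL-1β and IL-6 were measured by ELISA in jejunum/ileum homogenates (1:9 w/v ice-cold PBS, pH 7.4; 5000 × g, 10 min, 4 °C).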
# GALR1 [12] = assay: NFAT-luc luciferase; type: cell-based; conditions: HEK293, GALR1, luciferase, 12 h
# Procedure, shortened: as §1
# DSS-induced colitis [13] = assay: DSS-induced colitis, female mice, overall therapeutic efficacy; type: in vivo, mouse; conditions: female C57BL/6 mice, 2.5% DSS, peptide 3 μM daily i.p.
# Procedure, shortened: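 Female C57BL/6 mice (9–10 weeks, 20 ± 2 g) were randomised into four groups and given 2.5% DSS in drinking water ad libitum for 8 days, with daily i.p. test peptide (3 μM). Body weight was recorded daily. Colon length was measured after sacrifice, and distal colon was fixed in 4% formalin.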
# Caco2 cells [14] = assay: RT-qPCR cytokine expression, Caco2 cell inflammation model; type: cell-based, human; conditions: IL-1β + TNF-α
# colon transcriptome = assay: RNA-seq of colon tissue, DSS-induced colitis mice; type: in vivo; conditions: mouse colon
# Procedure, shortened: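 Total RNA was extracted from mouse colon with Trizol, sequenced on BGIseq500 and mapped to the mouse genome. Data were analysed in R and reported as mean ± SEM.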
# GALR2 [15] = assay: SRE-luc luciferase; type: cell-based; conditions: HEK293, GALR2, luciferase, 12 h
# Procedure, shortened: as §1
# intestinal barrier = assay: FD4 intestinal permeability, Galr2-KO mice; type: in vivo, mouse; conditions: Galr2-deficient mice, DSS
# Procedure, shortened: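 Mice were fasted 12 h before and during the test, then gavaged with FITC-dextran FD4 (25 mg/mL in 0.05 M PBS) at 20 mL/kg. Plasma was collected 3 h later, diluted 1:2 in PBS, and fluorescence read at excitation 490 nm / emission 520 nm.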
# TNBS-induced colitis = TNBS-induced colitis in C57BL/6 mice, overall therapeutic efficacy; type: in vivo, mouse; conditions: TNBS intrarectal, peptide 3 μM
# Procedure, shortened: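 Male C57BL/6 mice (8–12 weeks) under 1.5% isoflurane received 100 μL of 2.5% TNBS (5% TNBS in water mixed 1:1 with ethanol) into the colon lumen. Controls received 50% ethanol only. Test peptide was given at 3 μM. Weight was monitored daily, and mice were killed 72 h after induction for colon length and histology; n = 6/group.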
# ARRB2 = assay: 2% DSS colitis in Arrb2 cKO mice, overall; type: in vivo, mouse; conditions: Arrb2 cKO (gut epithelial) mice, vs AAV control mice
# Procedure, shortened: (§4)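 Male Arrb2fl/fl or Gnaqfl/fl mice (7–8 weeks) were fasted overnight, anaesthetised, and given 100 μL AAV8-Vil-cre or AAV8-Vil-null (1E+11 vg/mL) by catheter 4 cm into the colon. One week later they received 2% DSS in drinking water for 7 days. Read-outs were body weight, DAI, colon length, H&E, serum IL-6/IL-1β ELISA, and colonic Il6/Tnf/Il1b/Tgfb1/Tjp1/Ocln mRNA.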
# GALR1 [16] = assay: Tango β-arrestin2 recruitment, HTLA cells; type: cell-based
# Procedure, shortened: as §3
# GALR2 [17] = assay: G protein versus β-arrestin2 signaling bias at GALR2; type: cell-based
# DSS-induced colitis [18] = assay: H&E histology/HAI and endoscopy, DSS-induced colitis, wild-type mice; type: in vivo; conditions: mouse, 3% DSS, peptide 3 μM daily i.p.
# Procedure, shortened: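 Colons from mice given 3% DSS (8 days) and daily i.p. test peptide (3 μM) were fixed in 4% paraformaldehyde, paraffin-embedded, sectioned and H&E-stained. Sections were scored for epithelial damage, inflammatory infiltration, crypt loss and ulceration; n = 6/group.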
# GALR2 [19] = assay: DSS-induced colitis in Galr2-KO mice, overall; type: in vivo, mouse; conditions: Galr2-KO mice (or GALR2 inhibition where stated), cGAL53 3 μM
# Gnaq = assay: 2% DSS colitis in Gnaq cKO mice, overall; type: in vivo, mouse; conditions: Gnaq cKO (gut epithelial) mice, vs AAV control mice
# Procedure, shortened: as §4
# GALR3 [20] = assay: DSS-induced colitis in Galr3-KO mice, overall; type: in vivo, mouse; conditions: 3% DSS, cGAL53 3 μM
# GALR2 [21] = assay: NFAT-luc luciferase; type: cell-based; conditions: HEK293, GALR2, luciferase, 12 h
# Procedure, shortened: as §1
# mGALR2 mutants = assay: Tango β-arrestin2 recruitment, binding-site mutants; type: cell-based, mouse
# GALR2 [22] = assay: Tango and BRET β-arrestin2 recruitment; type: cell-based
# Procedure, shortened: as §3
# GALR1 [23] = assay: SRE-luc luciferase; type: cell-based; conditions: HEK293, GALR1, luciferase, 12 h
# Procedure, shortened: as §1
# DSS-induced colitis [24] = assay: DSS-induced colitis with M871 or SNAP37889 ± cGAL29, overall; type: in vivo; conditions: mouse
# Procedure, shortened: (§5)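 Male C57BL/6 mice (20 ± 2 g, 7–8 weeks) received 3% DSS with daily i.p. test peptide (3 μM). A GALR2 or GALR3 antagonist (10 nmol/mouse, in 10% DMSO/40% PEG 300/30% Tween-20/20% saline) was given 30 min before each peptide dose. Controls followed the standard DSS protocol.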
# Caco2 cells [25] = assay: RT-qPCR cytokine expression, Caco2 cell inflammation model with GALR antagonists; type: cell-based, human; conditions: Caco-2 inflammation model, IL-1β + TNF-α
# DSS-induced colitis [26] = assay: DSS-induced colitis with M871 or SNAP37889 ± cGAL53, overall; type: in vivo; conditions: mouse, 3% DSS; antagonist 10 nmol/mouse + cGAL53 3 μM
# Procedure, shortened: as §5
compound,measurement,setting,value
GWTLNSAGYLLGPRRIDHLLMIKEMPIARGREEAPGA-YAVDNHRSFNDKHGFT-NH2 [cGAL53],Gs (CRE-luc) activation,GALR2 [1],can activate; also recorded: activated
same,ZO-1 and occludin protein and mRNA levels,"ZO-1, occludin [2]",markedly enhanced
same,Gs (CRE-luc) activation,GALR3 [3],can activate
same,expression of ZO-1 and occludin,"ZO-1, occludin [4]",did not increase
same,Gq (NFAT-luc) activation,GALR3 [5],can activate
same,ARRB2 (β-arrestin2) recruitment,GALR3 [6],significantly enhanced
same,Gs (CRE-luc) activation,GALR1 [7],not GALR1
same,ARRB2 (β-arrestin2) recruitment,GALR2b,significantly enhanced
same,Gi (SRE-luc) activation,GALR3 [8],can activate
same,"body weight, water and food intake, colon length (tolerability)",[9],"neither peptide affected body weight, water, and food intake, nor colon length, indicating good tolerability"
same,colitis symptoms,"DSS-induced colitis [10]; WT mice, 3% DSS, cGAL53 3 μM",significant improvement in colitis symptoms
same,"alleviation of colitis / intestinal inflammation, overall",DSS-induced colitis [10],"superior therapeutic efficacy compared to the conserved GAL29 peptide; also recorded: superior protective effects against DSS-induced inflammation in both chickens and mice; also recorded: alleviates colitis-associated weight loss, colon shortening, bleeding, and inflammation in both chickens and mice; also recorded: greater therapeutic efficacy in treating intestinal inflammation in chickens and mice"
same,"alleviation of colitis / intestinal inflammation, overall",DSS-induced colitis [10]; listed as GAL53,superior protective effects against intestinal inflammation in birds and mammals; also recorded: exerts protective effects in chemical models of IBD
same,"alleviation of colitis / intestinal inflammation, overall",DSS-induced colitis [10]; listed as chicken GAL53,superior efficacy over the conserved GAL29
same,"DSS-induced body weight reduction, colon shortening and DAI increase","DSS-induced colitis [10]; mouse, 3% DSS in drinking water, peptide 3 μM daily i.p.",superior therapeutic efficacy over the shorter galanin variants (cGAL29 and hGAL30); also recorded: superior therapeutic efficacy in mouse colitis compared to cGAL29
same,IBD-related symptoms in DSS-treated chickens,[11],"ameliorated IBD-related symptoms in chickens, manifested as reductions of body weight loss, intestinal bleeding points and tissue damage"
same,IBD-related symptoms in DSS-treated chickens,[11]; listed as GAL53,superior therapeutic efficacy
same,Gq (NFAT-luc) activation,GALR1 [12],not GALR1
same,therapeutic effect in female mice with DSS-induced colitis,DSS-induced colitis [13],superior therapeutic benefits
same,concentration giving (similar) anti-inflammatory effect,Caco2 cells [14],0.1 µM
same,"expression of Il6, Il23 and Tgfb1 induced by IL-1β and TNF-α",Caco2 cells [14]; RT-qPCR,reduced
same,DSS-changed pathways (KEGG),colon transcriptome,significantly modulated
same,expression levels of immune-related genes,colon transcriptome,significantly reduced
same,inflammation-related pathways (GSVA),colon transcriptome; compared to cGAL29,significantly greater reductions
same,Gi (SRE-luc) activation,GALR2 [15],can activate; also recorded: activated
same,circulating FD4 tracer levels,intestinal barrier,remained unchanged
same,"TNBS-induced colitis (colon length, histopathological damage)",TNBS-induced colitis,"more effective than cGAL29, nearly reversing the colon length and histopathological damage"
same,"therapeutic effects (weight loss, colon shortening, intestinal damage, inflammation)",ARRB2,significantly diminished; also recorded: negated the therapeutic effects
same,ARRB2 (β-arrestin2) recruitment,GALR1 [16],significantly enhanced
same,bias at GALR2,GALR2 [17],β-arrestin2- biased agonizts of GALR2
same,G protein activation / ARRB2 recruitment via GALR2,"GALR2 [17]; GALR2, overall statement",significantly enhances the recruitment of ARRB2 to GALR2
same,endoscopic and colon tissue damage scores,DSS-induced colitis [18],most pronounced improvements
same,colitis symptoms / effects of cGAL53,GALR2 [19],abolished in Galr2-deficient mice; also recorded: did not exhibit any change; also recorded: completely abolishes the effects of cGAL53
same,"ability to alleviate weight loss, colon shortening, intestinal damage, inflammation",Gnaq,significantly reduced
same,colitis symptoms,GALR3 [20],significant improvement in colitis symptoms
same,Gq (NFAT-luc) activation,GALR2 [21],can activate; also recorded: activated
same,β-arrestin2 recruitment after mutation of predicted unique binding sites,mGALR2 mutants,affected
same,ARRB2 (β-arrestin2) recruitment,GALR2 [22],significantly enhanced; also recorded: preferentially activated ARRB2
same,Gi (SRE-luc) activation,GALR1 [23],not GALR1
O=C1C(=Nc2cccc(C(F)(F)F)c2)c2ccccc2N1c1ccccc1 [SNAP37889],effect of antagonist on therapeutic efficacy of cGAL29,DSS-induced colitis [24],exerted inhibitory effects on the therapeutic efficacy of cGAL29
same,block of anti-inflammatory effect of cGAL53 by antagonist,Caco2 cells [25],not by SNAP37889
same,effect of antagonist on ability of cGAL53 to alleviate colitis,DSS-induced colitis [26],cGAL53 was still effective in treating colitis symptoms in mice
